In ChEMBL document CHEMBL1157305, “Serotonergic activity-guided phytochemical investigation of the roots of Angelica sinensis” (J Nat Prod, 2006):

Experiments:
[1] = target: T1, 5-hydroxytryptamine receptor 7 (Homo sapiens, UniProt P34969); test: Displacement of [3H]LSD from human recombinant 5HT7 receptor expressed in CHO cells at 100 uM by liquid scintillation counting relative to control; type: cell-based
Outline: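 Membranes from confluent human 5-HT7-transfected CHO cells were lysed in hypotonic buffer at 4 °C and homogenized in TEM buffer. Protein was measured by Lowry. Binding used [3H]LSD (5 nM) in 75 mM Tris-HCl, 1.25 mM MgCl2, 1 mM EDTA, pH 7.4, for 1 h at 37 °C. Samples were filtered on PEI-presoaked filters and counted by liquid scintillation. Nonspecific binding was defined with 250 nM 5-HT.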

[2] = target: T1, 5-hydroxytryptamine receptor 7; test: Displacement of [3H]LSD from human recombinant 5HT7 receptor expressed in CHO cells by liquid scintillation counting; type: cell-based
Outline: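 Membranes from confluent CHO cells stably carrying human 5-HT7, grown in Ham's F-12 with 10% FBS. Cells lysed in hypotonic Tris/MgCl2/EDTA buffer at 4 °C, and membranes washed in TEM buffer. Incubated with 5 nM [3H]LSD for 1 h at 37 °C in 75 mM Tris-HCl, 1.25 mM MgCl2, 1 mM EDTA, pH 7.4. Filtered, then counted by scintillation. Nonspecific binding defined with 250 nM 5-HT. IC50 is the concentration giving 50% inhibition of binding.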

T1 sequence (P34969 whole entry): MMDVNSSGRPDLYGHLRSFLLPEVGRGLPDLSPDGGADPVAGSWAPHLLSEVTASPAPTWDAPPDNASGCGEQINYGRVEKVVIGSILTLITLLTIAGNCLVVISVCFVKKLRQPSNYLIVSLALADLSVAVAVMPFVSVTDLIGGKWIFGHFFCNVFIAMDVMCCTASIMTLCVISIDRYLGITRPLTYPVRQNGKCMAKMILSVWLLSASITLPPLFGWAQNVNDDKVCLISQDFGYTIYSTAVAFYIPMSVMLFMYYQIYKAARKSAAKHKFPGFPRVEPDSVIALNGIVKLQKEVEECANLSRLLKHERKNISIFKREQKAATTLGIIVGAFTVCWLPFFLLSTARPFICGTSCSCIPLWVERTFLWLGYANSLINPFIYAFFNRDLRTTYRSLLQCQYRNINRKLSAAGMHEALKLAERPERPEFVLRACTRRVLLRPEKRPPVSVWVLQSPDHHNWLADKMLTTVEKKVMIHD

SMILES	inhibition [1] [%]	IC50 [2] [µM]
C=C[C@H](O)C#CC#C[C@@H](O)C1OC1CCCCCCC (stereo not given in full)	36	–
C=C[C@@H](O)C#CC#C[C@@H](O)/C=C\CCCCCCC [FALCARINDIOL]	61	118
CCC/C=C1\OC(=O)C2=C1CCC=C2	33	–
CCC/C=C1\OC(=O)C2=CC3CCC21[C@]1(OC(=O)c2ccccc21)[C@@H]3CCC (stereo not given in full)	19	–
COc1cc(/C=C/C(=O)OCC(O)C(OC)c2ccc(O)c(OC)c2)ccc1O (stereo not given)	31	–
CC[C@H](/C=C/[C@@H](C)[C@H]1CC[C@H]2[C@@H]3CC=C4C[C@@H](O)CC[C@]4(C)[C@H]3CC[C@]12C)C(C)C	0	–
CCC/C=C1\OC(=O)c2ccccc21 [Z-butylidenephthalide]	46	127
CCC/C=C1\OC(=O)C2=C1CCC(O)C2OC (stereo not given)	36	–
CCCCNS(=O)(=O)c1ccccc1	0	–
CC/C=C\C/C=C\C/C=C\CCCCCCCC(=O)OCC(O)COC(=O)CCCCCCCC/C=C\C/C=C\C=C\CC (stereo not given)	0	–
COc1cc(C=O)ccc1O	0	–
COc1cc(/C=C/C(=O)O)ccc1O	41	–
CCCCCCC/C=C\[C@H](O)C#CC#CC(=O)CCOC	69	> 150
CCCCCCC/C=C\[C@H](O)C#CC#C[C@@H](O)CC	5	–
COc1cc(/C=C/C(=O)OCCc2ccc(O)cc2)ccc1O	71	47.6
C/C=C(/C)C(=O)OC(C)CCC1OC(=O)c2ccccc21 (stereo not given)	21	–
C=C[C@@H](O)C#CC#C[C@@H](O)/C=C\CCCCCCCCOC(C)=O	49	118
CCC/C=C1\OC(=O)C2=C1CC[C@@H](O)[C@@H]2O	0	–
CCC/C=C1\OC(=O)C23C=CCCCC12C1(OC(=O)c2ccccc21)C3CCC (stereo not given)	24	–
CC(C)=CCOc1c2occc2cc2ccc(=O)oc12	57	–
